The structures appear in SMILES notation.

One may read the Ki as a dissociation constant, usually derived from enzyme kinetics or from competition with a known ligand.

Assay [1] concerns the target T1, Glutamate receptor 1 (Homo sapiens, UniProt P42261). In words: Inhibition of the (-40 mV) current elicited by 100 uM glutamate by simultaneous co-application in xenopus oocytes injected with GluR1 flop RNA. The format is cell-based, Oocyte. In outline:
(§1)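 Two-electrode voltage clamp of stage V–VI Xenopus laevis oocytes (collagenase-isolated), injected with 5-30 ng GluR1 flop cRNA, recorded 3-14 days later in Ringer (pH 7.5; low-Ca2+ Ringer for high-current cells).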

For assay [2], the target named is T1, Glutamate receptor 1. In words: Inhibition of the (-80 mV) current elicited by 100 uM glutamate by simultaneous co-application in xenopus oocytes injected with GluR1 flop RNA. The format is cell-based, Oocyte. In outline:
as §1

Assay [3] can be described thus: Ratio of Ki value at -40 mV to that of -80 mV was determined. The format is functional.
Assay [4] is described as follows: Inhibition of the current elicited by 100 uM glutamate by simultaneous co-application of the antagonist in xenopus oocytes injected with a 1:1 mixture of GluR1 flop and GluR2 flop RNA. Particulars: oocyte. The assay is classed as functional, cell-based, Xenopus laevis. In outline: (§2)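 Xenopus laevis oocytes (stage V–VI) injected with 5-30 ng cRNA, either 1:1 GluR1 flop + GluR2 flop or GluR5(Q) flop. After 3-14 days, two-electrode voltage clamp recordings were made in Ringer pH 7.5 (low-Ca2+ Ringer if currents were high). […] Values are means of two independent measurements in triplicate.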

Assay [5] is described as follows: Inhibition of the current elicited by 100 uM glutamate by simultaneous co-application of the antagonist in xenopus oocytes injected with a 1:1 mixture of GluR1 flop and GluR2 flop RNA as well as GluR5(Q). The assay is classed as functional, cell-based, Xenopus laevis. Particulars: oocyte. In outline:
as §2

T1 sequence (P42261 whole entry): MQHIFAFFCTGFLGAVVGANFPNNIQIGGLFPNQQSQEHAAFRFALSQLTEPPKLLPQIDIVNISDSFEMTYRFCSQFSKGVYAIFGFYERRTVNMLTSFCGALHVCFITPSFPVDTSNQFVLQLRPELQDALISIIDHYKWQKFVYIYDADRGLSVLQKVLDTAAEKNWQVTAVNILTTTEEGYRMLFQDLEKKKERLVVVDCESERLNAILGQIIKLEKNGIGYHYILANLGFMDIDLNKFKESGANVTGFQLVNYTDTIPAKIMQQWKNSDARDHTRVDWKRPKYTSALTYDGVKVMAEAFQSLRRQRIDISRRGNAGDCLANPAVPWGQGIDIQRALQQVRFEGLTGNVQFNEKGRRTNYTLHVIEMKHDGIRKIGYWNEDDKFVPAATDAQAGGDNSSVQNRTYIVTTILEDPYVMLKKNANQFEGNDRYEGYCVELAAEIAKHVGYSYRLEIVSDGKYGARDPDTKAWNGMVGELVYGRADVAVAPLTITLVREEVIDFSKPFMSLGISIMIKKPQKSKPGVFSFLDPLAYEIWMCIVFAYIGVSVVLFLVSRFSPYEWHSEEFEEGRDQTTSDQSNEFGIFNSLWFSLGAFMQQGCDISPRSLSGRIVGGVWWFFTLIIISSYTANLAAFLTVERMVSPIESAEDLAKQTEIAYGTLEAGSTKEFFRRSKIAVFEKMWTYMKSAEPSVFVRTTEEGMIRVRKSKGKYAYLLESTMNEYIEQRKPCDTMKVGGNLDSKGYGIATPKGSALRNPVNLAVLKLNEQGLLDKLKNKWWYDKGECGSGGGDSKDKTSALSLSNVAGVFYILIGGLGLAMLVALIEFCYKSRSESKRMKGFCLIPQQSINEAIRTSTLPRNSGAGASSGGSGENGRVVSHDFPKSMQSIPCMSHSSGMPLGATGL

With `NCCCNCCCCCCCCNC(=O)C(Cc1ccc(O)cc1)NC(=O)c1ccncc1` (configuration not stated), the Ki at Glutamate receptor 1 [1] was determined as 330 nM; at Glutamate receptor 1 [2], 64 nM. Moreover, the Ratio in assay [3] amounted to 5.1.
For `CC(=O)NC(Cc1ccc(O)cc1)C(=O)NCCCCCCCCNCCCN` (configuration not stated) the same measures were 300 nM, 220 nM and 1.4.
For `NCCCNCCCCCCCCNC(=O)C(Cc1ccc(O)cc1)NC(=O)/C=C/c1ccccc1` (configuration not stated), in that order: 170 nM, 110 nM and 1.5.
With `CCCC(=O)NC(Cc1ccc(O)cc1)C(=O)NCCCCCNCCCCCCN` (configuration not stated), the Ki came to 287 nM at Glutamate receptor 1 [1], 3.3 nM at Glutamate receptor 1 [2], 5200 nM in assay [4] and 2200 nM in assay [5]. Also, in assay [3], the Ratio turned out to be 86.
For the compound `CCC(=O)NC(Cc1ccc(O)cc1)C(=O)NCCCCCCCCNCCCN` (configuration not stated), the Ki on Glutamate receptor 1 [1] is 280 nM; on Glutamate receptor 1 [2] it was 100 nM. For the same compound, the Ratio in assay [3] turned out to be 2.8.
Consider `CC(C)(C)C(=O)NC(Cc1ccc(O)cc1)C(=O)NCCCCCCCCNCCCN` (configuration not stated), for which the Ki on Glutamate receptor 1 [1] was 140 nM; at Glutamate receptor 1 [2] it was 90 nM. Also, the Ratio in assay [3] was 1.6.
For `NCCCNCCCCCCCCNC(=O)C(Cc1ccc(O)cc1)NC(=O)c1ccccn1` (configuration not stated) the same measures were 170 nM, 130 nM and 1.3.
On to `CCCC(=O)NC(Cc1ccc(O)cc1)C(=O)NCCCCCCCNCCCCN` (configuration not stated), for which the Ki at Glutamate receptor 1 [1] was 3000 nM; at Glutamate receptor 1 [2] it was 168 nM; in assay [4], 1600 nM; in assay [5] it was 290 nM. Further, the Ratio in assay [3] was determined as 18.
For the compound `NCCCNCCCCCCCCNC(=O)C(Cc1ccc(O)cc1)NC(=O)c1ccccc1` (configuration not stated), the Ki on Glutamate receptor 1 [1] was determined as 250 nM; on Glutamate receptor 1 [2] it was 130 nM. Also, in assay [3], the Ratio was 1.9.
`CCCC(=O)NC(Cc1ccc(O)cc1)C(=O)NCCCNCCCCNCCCN` (configuration not stated): the Ki at Glutamate receptor 1 [1] was 170000 nM; at Glutamate receptor 1 [2], 22000 nM; in assay [4] it was over 5000 nM; in assay [5], 15 nM.
For `CCCC(=O)NC(Cc1ccc(O)cc1)C(=O)NCCCCCCNCCCCCN` (configuration not stated) the same measures were over 10000 nM, 468 nM, 6400 nM and 800 nM.
Take `NCCCNCCCCCCCCNC(=O)C(Cc1ccc(O)cc1)NC(=O)c1cccnc1` (configuration not stated): the Ki at Glutamate receptor 1 [1] was 210 nM; at Glutamate receptor 1 [2], 88 nM. The Ratio in assay [3] was 2.4.
`CCCC(=O)NC(Cc1ccc(O)cc1)C(=O)NCCCCNCCCCCCCN` (configuration not stated): the Ki is 135 nM at Glutamate receptor 1 [1], 38 nM at Glutamate receptor 1 [2], over 10000 nM in assay [4] and 60 nM in assay [5]. The Ratio in assay [3] stood at 3.6.
For `NCCCNCCCCCCCCNC(=O)C(Cc1ccc(O)cc1)NC(=O)Cc1ccccc1` (configuration not stated), the Ki on Glutamate receptor 1 [1] was found to be 250 nM; on Glutamate receptor 1 [2] it was 110 nM. Also, the Ratio in assay [3] came to 2.3.
As to `CCCC(=O)NC(Cc1ccc(O)cc1)C(=O)NCCCCCCCCCNCCN` (configuration not stated), the Ki at Glutamate receptor 1 [1] is 6200 nM; on Glutamate receptor 1 [2], 410 nM; in assay [4], over 10000 nM; in assay [5] it was 2100 nM.
For `CCCC(=O)NC(Cc1ccc(O)cc1)C(=O)NCCCCCCCCNCCCN` (configuration not stated), in that order: 8000 nM, 65 nM, over 10000 nM and 250 nM.
As for `NCCCNCCCCCCCCNC(=O)C(Cc1ccc(O)cc1)NC(=O)CCc1ccccc1` (configuration not stated), the figures for the Ki on Glutamate receptor 1 [1] and at Glutamate receptor 1 [2] were 254 nM and 250 nM, respectively. Besides, the Ratio in assay [3] came to 1.
For `CCCCCC(=O)NC(Cc1ccc(O)cc1)C(=O)NCCCCCCCCNCCCN` (configuration not stated), the figures for the inhibition constant (Ki) at Glutamate receptor 1 [1] and at Glutamate receptor 1 [2] were 1000 nM and 68 nM, respectively. The Ratio in assay [3] was found to be 14.7.
In the case of `NCCCNCCCCCCCCNC(=O)C(Cc1ccc(O)cc1)NC(=O)C1CCCCC1` (configuration not stated), the Ki at Glutamate receptor 1 [1] amounted to 240 nM; on Glutamate receptor 1 [2], 78 nM. Also, the Ratio in assay [3] was 3.1.

Values taken from ChEMBL document CHEMBL1135693, “Solid-phase synthesis of polyamine toxin analogues: potent and selective antagonists of Ca2+-permeable AMPA receptors” (J Med Chem, 2002).
